From ChEMBL document CHEMBL1126156, “Multivariate analysis by the minimum spanning tree method of the structural determinants of diphenylethylenes and triphenylacrylonitriles implicated in estrogen receptor binding, protein kinase C activity, and MCF7 cell proliferation” (J Med Chem, 1992)

Assays:
[1] = target: T1, Protein kinase C, PKC; classical (Rattus norvegicus) (UniProt P05696+P68403+P63319); assay: The percent stimulation or inhibition of protein kinase C III activity was determined for phosphatidylserine (PS) and diolein(PS+DO) in the presence of [Ca2+]; assay type: protein assay; design: concentration or dose not given beside the values; conditions: values are per cent of control
Summary of the method: (§1)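 Type III (α) PKC purified from rat brain soluble fraction, assayed with calf thymus H1 histone, 0.1 mM Ca2+, 5 mM magnesium acetate, 10 μM [32P]ATP, 2 μg/mL phosphatidylserine plus 0.2 μg/mL diolein. Compounds mostly at 10⁻⁴ M; activity expressed as percent of control.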

[2] = target: T1, Protein kinase C, PKC; classical (Rattus norvegicus); assay: Percent stimulation or inhibition of protein kinase C III activity for phosphatidylserine (PS) in the presence of [Ca2+].; assay type: protein assay; design: concentration or dose not given beside the values; conditions: values are per cent of control
Summary of the method: (§2)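 Purified type III (α) PKC from rat brain soluble fraction. Substrate calf thymus H1 histone with 0.1 mM Ca2+, 5 mM magnesium acetate, 10 μM [32P]ATP and 2 μg/mL phosphatidylserine, no diolein. Most compounds at 10⁻⁴ M, given as percent of control activity.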

Rattus norvegicus = organism: Rattus norvegicus; assay: Percent stimulation or inhibition of protein kinase C III activity for protamine sulfate in the presence of EGTA.; design: concentration or dose not given beside the values; conditions: values are per cent of control
Summary of the method: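 Rat brain type III (α) PKC, purified, with protamine sulfate as substrate and 0.5 mM EGTA in place of Ca2+, phosphatidylserine and diolein; 5 mM magnesium acetate, 10 μM [32P]ATP. Most compounds at 10⁻⁴ M; percent of control activity.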

MCF7S [3] = assay: Cytostatic activity against MCF-7 cell proliferation.; assay type: functional, Homo sapiens; design: concentration or dose not given beside the values
Summary of the method: (§3)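 MCF-7 cells in phenol red-free charcoal-treated medium given 10⁻⁶ M E2 plus test compound (3–10 μM), 6 days of growth. DNA expressed as percent of E2-treated cells. IC30 is the concentration giving 30% inhibition. Percent inhibition taken at 10⁻⁵ M, or at 10⁻⁶ M in a second series. Means of two experiments.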

MCF7S [4] = assay: Agonistic activity in MCF-7 cell proliferation.; assay type: functional, Homo sapiens
Summary of the method: (§4)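 MCF-7 cells grown in phenol red-free medium with 5% dextran-coated charcoal-treated serum, tested 10 pM to 1 μM. DNA content read after growth. Agonism expressed relative to the maximum response with E2 (=100%), whatever the concentration. EC50 (50% of maximum response) taken from two separate experiments.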

MCF7S [5] = assay: Agonist activity against MCF-7 cell proliferation; assay type: functional, cell-based; conditions: Homo sapiens; summary of the method: as §4
[6] = target: Estrogen receptor (Bos taurus) (UniProt Q9XSB5+P49884); assay: Relative binding affinity for calf uterus estrogen receptor after 2 hr at 0 degree C; assay type: protein assay
Summary of the method: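 Calf uterus cytosol ER incubated 2 h at 0 °C with [6,7-3H]-17β-estradiol and competitor. RBA given relative to estradiol (=100%), mean of at least four determinations.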

BT-20 [7] = assay: (§5) Cytotoxic effect on ER-negative BT20 cell proliferation; assay type: functional, Homo sapiens; design: concentration or dose not given beside the values
Summary of the method: (§6)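 ER-negative BT20 cells, no E2, test compound at 3–10 μM for 6 days. DNA read as percent of untreated control. IC30 is the concentration inhibiting growth by 30%; percent inhibition taken at 10⁻⁵ M. Means of two experiments, triplicate wells.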

MCF7S [8] = assay: Antagonist activity against MCF-7 cell proliferation; assay type: functional, Homo sapiens
Summary of the method: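 Phenol red-free MCF-7 cultures with 5% dextran-coated charcoal-treated serum, stimulated by 0.1 nM E2. Proliferation read as DNA content after 8 days relative to E2 alone. Percent antagonism is the inhibition at 10⁻⁶ M test compound versus 10⁻¹⁰ M E2. IC50 (50% of maximum response) from two separate experiments.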

BT-20 [9] = assay: as §5; assay type: functional; conditions: Homo sapiens; summary of the method: as §6
MCF7S [10] = assay: Cytotoxic effect on MCF-7 cell proliferation; assay type: functional; conditions: Homo sapiens; summary of the method: as §3
[11] = target: T1, Protein kinase C, PKC; classical (Rattus norvegicus); assay: Percent stimulation or inhibition of protein kinase C with [Ca2+] for phosphatidylserine (PS); assay type: protein assay; summary of the method: as §2
[12] = target: T1, Protein kinase C, PKC; classical (Rattus norvegicus); assay: Percent stimulation or inhibition of protein kinase C with [Ca2+] for phosphatidylserine and diolein(PS+DO); assay type: protein assay; design: concentration or dose not given beside the values; conditions: values are per cent of control; summary of the method: as §1

residual activity [1]	residual activity [2]	residual activity (Rattus norvegicus)	EC50 (MCF7S [5])	RBA [6]	residual activity ([11]; values are per cent of control)	residual activity [12]	residual activity [11]	Structure (SMILES)	Inhibition (MCF7S [3])	Agonism (MCF7S [4])	Inhibition (BT-20 [7])	Antagonism (MCF7S [8])	IC30 (BT-20 [9])	IC30 (MCF7S [10])
89%	77%	99%						C[C@]12CC[C@@H]3c4ccc(O)cc4CC[C@H]3[C@@H]1CC[C@@H]2O [ESTRADIOL]	25%	100%				
71%		93%	2.65 nM	17%				Oc1ccc(C(=C2CCCCCC2)c2ccc(O)cc2)cc1	16%	96%	20%	21%		
32%	38%	33%						N#CC(=C(c1ccc(O)cc1)c1ccc(O)cc1)c1ccc(O)cc1	39%	85%				
23%		103%	11 nM	0.1%	46%			CC(C)N(CCOc1ccc(C(C#N)=C(c2ccccc2)c2ccccc2)cc1)C(C)C	30%	93%	36%	10%	9 µM	10 µM
80%	113%	90%						Cc1ccc(/C(=C(/C#N)c2ccc(O)cc2)c2ccc(O)cc2)cc1	35%	69%				
83%		85%	0.16 nM	70%				CC(C)C(Cl)=C(c1ccc(O)cc1)c1ccc(O)cc1	30%	96%	45%	12%	7.6 µM	
42%	94%	50%						N#CC(=C(c1ccc(O)cc1)c1ccc(O)cc1)c1ccccc1	30%	62%				
113%	92%	103%						N#CC(=C(c1ccccc1)c1ccccc1)c1ccc(O)cc1	8%	90%				
42%		40%	130 nM	23%				Oc1ccc(C(=C2CCCC2)c2ccc(O)cc2)cc1	6%	100%	10%	1%		
81%	111%	91%	4.51 nM	26%				Oc1ccc(C(=C2CCCCC2)c2ccc(O)cc2)cc1	12%	97%	12%	23%		
1%	10%	88%						CCN(CC)CCOc1ccc(/C(=C(\C#N)c2ccccc2)c2ccc(O)cc2)cc1	89%	12%				
	36%					30%	36%	CC/C(=C(/c1ccccc1)c1ccc(OCCN(C)C)cc1)c1ccccc1	79%	100%				
38%	84%	46%						Cc1ccc(C(C#N)=C(c2ccc(O)cc2)c2ccc(O)cc2)cc1	38%	71%				
100%	98%	92%						COc1ccc(C(=C(C#N)c2ccccc2)c2ccc(OC)cc2)cc1	8%	34%				
100%	100%	100%						COc1ccc(/C(=C(\C#N)c2ccccc2)c2ccc(O)cc2)cc1	36%	26%				
100%	100%	100%						CC(C)Oc1ccc(C(=C(C#N)c2ccccc2)c2ccc(OC(C)C)cc2)cc1	32%	40%				
	49%	107%				21%		CC/C(=C(\c1ccccc1)c1ccc(OCCN(C)C)cc1)c1ccccc1 [TAMOXIFEN]	49%	21%				
